In ChEMBL document CHEMBL1130202, “Biologically active heteroarotinoids exhibiting anticancer activity and decreased toxicity” (J Med Chem, 1997) one finds Activity, Mortality and Total dose data, which are given here for 4 molecules.

Each structure is given as a SMILES string. Active and inactive are the calls of the source. No cut-off for these calls is given here.

In assay [1] the test system is Mus musculus. In words: Effect of compound on adrenal to body weight ratios in mice at 0.8 mg/kg/day dose; all the animals died by day 65. Format: functional, organism-based.
Assay [2] deals with Mus musculus. Put plainly: Effect of compound on Spleen to body weight ratios in mice at 0.1 mg/kg/day dose on day 65; dead by day 65. Format: functional, organism-based. The procedure, abridged: (§1)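 Male B6D2F1 mice dosed daily by gavage with compound in corn oil; vehicle 1 (corn oil) controls run to termination on day 65. Low, mid 1, mid 2 and high dose groups, with dosage increases partway through the study. Organ-to-body weight ratios (×1000) taken at necropsy on day 65, reported as mean ± SD for 4 to 8 animals and as % difference from vehicle.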

In assay [3] the test system is Mus musculus. Put plainly: Effect of compound on thymus to body weight ratios in mice at 0.2 mg/kg/day dose; all the animals died by day 65. It counts as functional, organism-based. The method, boiled down: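 Male B6D2F1 mice were dosed daily by gavage in corn oil, with TTNPB given at 0.1–0.8 or 0.01/0.05 mg/kg/day. Thymus-to-body weight ratio (×1000) was taken at necropsy on day 65 against vehicle 1, or on day 25 for the 0.01/0.05 groups against vehicle 2. Mean ± SD of 4–8 animals, reported as % difference from vehicle.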

For assay [4], the system named is Mus musculus. In words: Effect of compound on right testicle to body weight ratios in mice at 0.4 mg/kg/day dose on day 65. It counts as functional, organism-based.
Assay [5] relates to Mus musculus. In words: Alopecia observed at 0.1 mg/kg/day dose in mice with hypervitaminosis; 10/16. Format: functional, organism-based.
The subject of assay [6] is Mus musculus. Put plainly: Effect of compound on Spleen to body weight ratios in mice at 0.05 mg/kg/day dose; measured on day 25.
Assay [7] concerns Mus musculus. Put plainly: Effect of compound on Spleen to body weight ratios in mice at 0.01 mg/kg/day dose; all the animals died by day 65. It counts as functional, organism-based.
For assay [8], the system named is Mus musculus. Put plainly: Skin scaling at 0.05 mg/kg/day in mice with hypervitaminosis; 8/8. Format: functional, organism-based.
Assay [9] concerns Mus musculus. Put plainly: Alopecia observed at 0.2 mg/kg/day dose with hypervitaminosis; 10/16. Format: functional, organism-based.
For assay [10], the system named is Mus musculus. In words: Average number of fractures per mouse at 0.8 mg/kg/day.
The test system of assay [11] is Mus musculus. In words: Enlarged lymph in gross pathological observations with hypervitaminosis A at 0.1 mg/kg/day dose with gross observations/total number of animals in group'' 16/16. It counts as functional, organism-based.
In assay [12] the test system is Mus musculus. In words: Effects of retinoids on thymus to body weight ratios in mice at 0.01 mg/kg/day dose.
Assay [13] deals with Mus musculus. In words: Enlarged lymph in gross pathological observations with hypervitaminosis A in mice at 0.01 mg/kg/day dose with gross observations/total number of animals in group; 6/8. Format: functional, organism-based.
Assay [14] relates to Mus musculus. Put plainly: Effect of compound on Spleen to body weight ratios in mice at 0.4 mg/kg/day dose on day 65; dead by day 65. It counts as functional, organism-based. The method, boiled down:
as §1

In assay [15] the test system is Mus musculus. In words: Approximate day to determine 10% weight loss in mice at 0.05 mg/kg/day. Format: functional. The procedure, abridged:
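Male B6D2F1 mice dosed daily by gavage in corn oil; body weights followed to termination (day 65, or day 25 for TTNPB 0.01/0.05 mg/kg/day groups) and compared with the matching vehicle group. Value is approximate day of onset of 10% body weight reduction versus vehicle.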

Assay [16] relates to Mus musculus. Put plainly: Fracture incidents in mouse at 0.8 mg/kg/day; 0/16.
The test system of assay [17] is Mus musculus. In words: Skin scaling at 0.1 mg/kg/day in mice with hypervitaminosis; 14/16. It counts as functional, organism-based.
Assay [18] relates to Mus musculus. In words: Avoiding pressure on limbs at 0.8 mg/kg/day dose in mice hypervitaminosis; 0/16. It counts as functional, organism-based. As to conditions: Limb.
Assay [19] has as its system Mus musculus. Put plainly: Alopecia observed at 0.8 mg/kg/day dose in mice with hypervitaminosis; 3/16. It counts as functional, organism-based.
The subject of assay [20] is Mus musculus. Put plainly: Average number of fractures per mouse at 0.05 mg/kg/day.
In assay [21] the test system is Mus musculus. In words: Effect of compound on adrenal to body weight ratios in mice at 0.01 mg/kg/day dose; measured on day 25.
Assay [22] is filed under the species Mus musculus. In words: Avoiding pressure on limbs in mice at mid dose 1 with Hypervitaminosis; 0/16. Format: functional, organism-based. The note with it: Limb.
For assay [23], the species on record is Mus musculus. Put plainly: Fracture incidence in mouse at mid dose 2; 0/8.
Assay [24] is filed under the species Mus musculus. Put plainly: Alopecia in mice observed at high dose with Hypervitaminosis; 1/16. It counts as functional, organism-based.
The species entered for assay [25] is Mus musculus. In words: Mortality rate in mice in low dose. It counts as functional. The method, boiled down: (§2)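 Male B6D2F1 mice given compound daily by gavage in corn oil at the stated dose levels, with corn oil vehicle controls. Deaths counted as animals found dead or sacrificed moribund, with day(s) of death recorded. Heteroarotinoid groups ran to day 65 and low-dose reference groups to day 25.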

The species entered for assay [26] is Mus musculus. In words: Alopecia in mice observed at mid dose 2 with Hypervitaminosis; 3/16. It counts as functional, organism-based.
Assay [27] is filed under the species Mus musculus. Put plainly: Effect of compound on serum triglycerides levels in mice at mid dose 2 on day 8. It counts as functional. The method, boiled down: (§3)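 Male B6D2F1 mice were gavaged daily with compound in corn oil at low, mid 1, mid 2 or high dose. Serum triglycerides and circulating white blood cells were measured on the stated day (8, 29, 36, 65). Values are group mean ± SD expressed as % relative to corn-oil vehicle, with significance at p ≤ 0.05.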

Assay [28] is filed under the species Mus musculus. In words: Mortality rate in mice in mid dose 1. Format: functional. The method, boiled down: as §2
The species entered for assay [29] is Mus musculus. In words: Effect of compound on white blood cells levels in mice at low dose on day 8. Format: functional. The procedure, abridged: as §3
For assay [30], the species on record is Mus musculus. In words: Fracture incidence in mouse at mid dose 2; 4/8.
The species entered for assay [31] is Mus musculus. In words: Mortality rate in mice in high dose. Format: functional. The method, boiled down:
as §2

The species named for assay [32] is Mus musculus. In words: Fracture incidence in mouse at mid dose 2; 6/7.
Assay [33] is filed under the species Mus musculus. Put plainly: Compound toxicity determined by total dose to termination (day 25/65) in high dose. It counts as functional. The method, boiled down: (§4)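 Male B6D2F1 mice given daily oral gavage in corn oil; dosages increased during the study (day 30 or day 51 depending on compound). Cumulative dose in mg/kg administered up to termination (day 65, or day 25 for TTNPB 0.01/0.05 mg/kg/day groups).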

The species named for assay [34] is Mus musculus. In words: Compound toxicity determined by total dose to termination (day 25/65) in low dose. It counts as functional. The procedure, abridged:
as §4

The species named for assay [35] is Mus musculus. Put plainly: Effect of compound on right testicle to body weight ratios in mice at high dose on day 65; all the animals died by day 65. It counts as functional, organism-based. The method, boiled down: as §1
For assay [36], the species on record is Mus musculus. In words: Effect of compound on white blood cells levels in mice at mid dose 1 on day 65. Format: functional. The method, boiled down: as §3
The species named for assay [37] is Mus musculus. Put plainly: Effect of compound on serum Alkaline phosphatase levels in mice at low dose on day 36. It counts as functional. The procedure, abridged:
(§5)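 Male B6D2F1 mice dosed daily by oral gavage in corn oil at low, mid 1, mid 2 or high dose. Blood sampled on set days (8, 29, 36, 65) for clinical chemistry, serum alkaline phosphatase and triglycerides. Group mean ± SD reported as % relative to vehicle 1; significance p < 0.05 versus corn oil vehicle.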

Assay [38] is filed under the species Mus musculus. In words: Effect of compound on white blood cells levels in mice at mid dose 2 on day 8. Format: functional. The method, boiled down:
as §3

Assay [39] is filed under the species Mus musculus. In words: Enlarged lymph in gross pathological observations in mice with hypervitaminosis A in mice at high dose with gross observations/total number of mice in group; 8/16. Format: functional, organism-based.
Assay [40] is filed under the species Mus musculus. Put plainly: Effect of compound on serum Alkaline phosphatase levels in mice at mid dose 1 on day 36. It counts as functional. The procedure, abridged:
as §5

As for `C/C(=C\c1ccc(C(=O)O)cc1)c1ccc2c(c1)C(C)(C)CCC2(C)C`, the Activity result in assay [1] was “Toxic”; in assay [2] it was “Toxic”; in assay [3], “Toxic”; in assay [4], “Toxic”; in assay [5] it was “Weak activity”; in [6], “Toxic”. In addition, the Activity entry in [7] was “Toxic”; in [9] it was “Weak activity”; in assay [10] it was 0; in assay [12], “Toxic”; in assay [14], “Toxic”; in [15] it was 8. Moreover, the Activity in assay [20] is 3.3; in [21], “Toxic”. The result in [8], in assay [11], in assay [13] and in assay [17] was Active. Besides, the outcome in [16], in assay [18] and in assay [19] was inactive.

In the case of `CC(/C=C/C=C(\C)c1ccc2c(c1)C(C)(C)CCS2)=C\C(=O)O`, the result in assay [22], in [23] and in assay [24] was inactive.

`CC(/C=C/C=C(\C)c1ccc2c(c1)C(C)(C)CCO2)=C\C(=O)O`: the Mortality in assay [25], in [28] and in assay [31] was 0 day of death each time. Also, in assay [26], the outcome was inactive. The Activity in assay [27] is 112.3; in [29], 4.84; in [30] it was “Weak activity”.

With `C/C(=C\c1ccc(C(=O)O)cc1)c1ccc2c(c1)C(C)(C)CCO2`, in assay [32], the result was Active. The results for the Total dose in assay [33] and in assay [34] were 1176.8 mg/kg and 147.1 mg/kg, respectively. Also, the Activity entry is “Toxic” in assay [35]; 5.46 in [36]; 77.4 in [37]; 5.26 in assay [38]; “Weak activity” in assay [39]; 81.5 in [40].
